Values after ≈ are worked out from the molar mass of the structure shown.

Common to all, as to type: functional
The subject of one assay is Pseudomonas aeruginosa. Nature of the assay: Minimum inhibitory concentration against Pseudomonas aeruginosa UI-18. The following applies: Pseudomonas aeruginosa; read-out: MIC. In outline: (§1)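 Standard microdilution method against a panel of five Gram-negative and five Gram-positive bacterial strains. The MIC (µg/mL) was recorded for each strain.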
The test system of another assay is Streptococcus pneumoniae. As to the kind of experiment: Minimum inhibitory concentration against Streptococcus pneumoniae SV-1. In outline:
as §1

The subject of the next assay is Streptococcus pyogenes. As to the kind of experiment: Minimum inhibitory concentration against Streptococcus pyogenes C-203. An outline of the steps:
as §1

The next assay relates to Klebsiella pneumoniae. As to the kind of experiment: Minimum inhibitory concentration against Klebsiella pneumoniae MGH-2. In outline: as §1
The test system of the next assay is Enterococcus faecalis. Nature of the assay: Minimum inhibitory concentration against […] MGH-2. An outline of the steps: as §1
In another assay the test system is Providencia rettgeri. As to the kind of experiment: Minimum inhibitory concentration against Providencia rettgeri M-1771. In outline:
as §1

The next assay deals with Enterobacter cloacae. Nature of the assay: Minimum inhibitory concentration against […] MA-2646. In outline: as §1
Assay [1] concerns Staphylococcus aureus. Nature of the assay: Minimum inhibitory concentration against Staphylococcus aureus H-228. In outline:
as §1

Assay [2] relates to Staphylococcus aureus. As to the kind of experiment: Minimum inhibitory concentration against Staphylococcus aureus UC-76. In outline: as §1
The subject of a further assay is Escherichia coli. As to the kind of experiment: Minimum inhibitory concentration against Escherichia coli Vogel. An outline of the steps: as §1
The mark [3] stands for this setting: Streptococcus pneumoniae, read-out: MIC.
The mark [4] stands for this setting: Streptococcus pyogenes, read-out: MIC.
The mark [5] stands for this setting: Klebsiella pneumoniae, read-out: MIC.
Setting [6] is: Enterococcus faecalis, read-out: MIC.
The mark [7] stands for this setting: Providencia rettgeri, read-out: MIC.
Setting [8] is: Enterobacter cloacae, read-out: MIC.
Where [9] appears, read: Staphylococcus aureus, read-out: MIC.
Setting [10] is: Escherichia coli, read-out: MIC.

With `COc1ccccc1C1CN(c2c(F)cc3c(=O)c(C(=O)O)cn(C4CC4)c3c2F)CC1N` (trans isomer), the MIC with Pseudomonas aeruginosa was found to be 3.1 µg/mL (≈ 6.81 µM); in the assay with Streptococcus pneumoniae (setting [3]) it was 0.1 µg/mL (≈ 0.22 µM); in the assay on Streptococcus pyogenes (setting [4]), 0.1 µg/mL (≈ 0.22 µM); with Klebsiella pneumoniae (setting [5]) it was 0.4 µg/mL (≈ 0.878 µM); in the assay with Enterococcus faecalis (setting [6]), 0.1 µg/mL (≈ 0.22 µM); in the assay with Providencia rettgeri (setting [7]) it was 0.8 µg/mL (≈ 1.76 µM). Moreover, the MIC amounted to 0.4 µg/mL (≈ 0.878 µM) in the assay with Enterobacter cloacae (setting [8]), 0.05 µg/mL (≈ 0.11 µM) with Staphylococcus aureus [1] (setting [9]), 0.025 µg/mL (≈ 0.0549 µM) with Staphylococcus aureus [2] (setting [9]) and 0.2 µg/mL (≈ 0.439 µM) in the assay on Escherichia coli (setting [10]).
Regarding `NC1CN(c2nc3c(cc2F)c(=O)c(C(=O)O)cn3C2CC2)CC1c1ccc(O)cc1` (trans isomer), the MIC amounted to 1.6 µg/mL (≈ 3.77 µM) in the assay on Pseudomonas aeruginosa; 0.2 µg/mL (≈ 0.471 µM) in the assay on Streptococcus pneumoniae (setting [3]); 0.2 µg/mL (≈ 0.471 µM) in the assay on Streptococcus pyogenes (setting [4]); 0.2 µg/mL (≈ 0.471 µM) in the assay on Klebsiella pneumoniae (setting [5]); 0.1 µg/mL (≈ 0.236 µM) with Enterococcus faecalis (setting [6]); 0.4 µg/mL (≈ 0.942 µM) in the assay with Providencia rettgeri (setting [7]). For the same compound, the MIC was determined as 0.1 µg/mL (≈ 0.236 µM) in the assay with Enterobacter cloacae (setting [8]), 0.4 µg/mL (≈ 0.942 µM) with Staphylococcus aureus [1] (setting [9]), 0.1 µg/mL (≈ 0.236 µM) with Staphylococcus aureus [2] (setting [9]) and 0.1 µg/mL (≈ 0.236 µM) with Escherichia coli (setting [10]).
For the compound `NCC1CN(c2c(F)c(N)c3c(=O)c(C(=O)O)cn(C4CC4)c3c2F)CC1c1ccc(N)cc1` (trans isomer), the MIC in the assay on Pseudomonas aeruginosa is 0.8 µg/mL (≈ 1.7 µM); in the assay on Streptococcus pneumoniae (setting [3]), 0.013 µg/mL (≈ 0.0277 µM); in the assay on Streptococcus pyogenes (setting [4]), 0.025 µg/mL (≈ 0.0532 µM); in the assay on Klebsiella pneumoniae (setting [5]), 0.2 µg/mL (≈ 0.426 µM); in the assay with Enterococcus faecalis (setting [6]), 0.025 µg/mL (≈ 0.0532 µM); in the assay on Providencia rettgeri (setting [7]), 0.2 µg/mL (≈ 0.426 µM). The MIC in the assay on Enterobacter cloacae (setting [8]) amounted to 0.1 µg/mL (≈ 0.213 µM); in the assay with Staphylococcus aureus [1] (setting [9]), 0.025 µg/mL (≈ 0.0532 µM); with Staphylococcus aureus [2] (setting [9]) it was 0.006 µg/mL (≈ 0.0128 µM); in the assay with Escherichia coli (setting [10]), 0.1 µg/mL (≈ 0.213 µM).
`NC1CN(c2nc3c(cc2F)c(=O)c(C(=O)O)cn3C2CC2)CC1c1ccc(Cl)c(Cl)c1` (trans isomer): the MIC is 3.1 µg/mL (≈ 6.49 µM) in the assay with Pseudomonas aeruginosa; 0.2 µg/mL (≈ 0.419 µM) with Streptococcus pneumoniae (setting [3]); 0.4 µg/mL (≈ 0.838 µM) in the assay with Streptococcus pyogenes (setting [4]); 0.4 µg/mL (≈ 0.838 µM) in the assay on Klebsiella pneumoniae (setting [5]); 0.2 µg/mL (≈ 0.419 µM) with Enterococcus faecalis (setting [6]); 0.8 µg/mL (≈ 1.68 µM) in the assay with Providencia rettgeri (setting [7]). The MIC in the assay with Enterobacter cloacae (setting [8]) is 0.4 µg/mL (≈ 0.838 µM); in the assay with Staphylococcus aureus [1] (setting [9]) it was 0.1 µg/mL (≈ 0.21 µM); in the assay on Staphylococcus aureus [2] (setting [9]), 0.05 µg/mL (≈ 0.105 µM); in the assay on Escherichia coli (setting [10]), 0.4 µg/mL (≈ 0.838 µM).
For `NC1CN(c2cc3c(cc2F)c(=O)c(C(=O)O)cn3C2CC2)CC1C1CC1` (stereo not given), the MIC came to 0.8 µg/mL (≈ 2.15 µM) in the assay with Pseudomonas aeruginosa; 0.1 µg/mL (≈ 0.269 µM) in the assay with Streptococcus pneumoniae (setting [3]); 0.1 µg/mL (≈ 0.269 µM) in the assay with Streptococcus pyogenes (setting [4]); 0.05 µg/mL (≈ 0.135 µM) with Klebsiella pneumoniae (setting [5]); 0.1 µg/mL (≈ 0.269 µM) in the assay with Enterococcus faecalis (setting [6]); 0.1 µg/mL (≈ 0.269 µM) with Providencia rettgeri (setting [7]). The MIC with Enterobacter cloacae (setting [8]) was 0.1 µg/mL (≈ 0.269 µM); in the assay with Staphylococcus aureus [1] (setting [9]) it was 0.1 µg/mL (≈ 0.269 µM); with Staphylococcus aureus [2] (setting [9]), ≤ 0.025 µg/mL; in the assay with Escherichia coli (setting [10]), 0.05 µg/mL (≈ 0.135 µM).
`CN(C)c1ccc(C2CN(c3nc4c(cc3F)c(=O)c(C(=O)O)cn4C3CC3)CC2N)cc1` (trans isomer): the MIC with Pseudomonas aeruginosa came to 3.1 µg/mL (≈ 6.87 µM); in the assay on Streptococcus pneumoniae (setting [3]), 0.2 µg/mL (≈ 0.443 µM); with Streptococcus pyogenes (setting [4]), 0.2 µg/mL (≈ 0.443 µM); in the assay on Klebsiella pneumoniae (setting [5]), 0.4 µg/mL (≈ 0.886 µM); in the assay with Enterococcus faecalis (setting [6]), 0.2 µg/mL (≈ 0.443 µM); in the assay with Providencia rettgeri (setting [7]), 0.4 µg/mL (≈ 0.886 µM). Further, the MIC in the assay on Enterobacter cloacae (setting [8]) is 0.2 µg/mL (≈ 0.443 µM); with Staphylococcus aureus [1] (setting [9]) it was 0.05 µg/mL (≈ 0.111 µM); with Staphylococcus aureus [2] (setting [9]), 0.025 µg/mL (≈ 0.0554 µM); in the assay on Escherichia coli (setting [10]), 0.2 µg/mL (≈ 0.443 µM).
Turning to `NCC1CN(c2c(F)c(N)c3c(=O)c(C(=O)O)cn(C4CC4)c3c2F)CC1c1ccccc1` (trans isomer), the MIC in the assay with Pseudomonas aeruginosa came to 0.8 µg/mL (≈ 1.76 µM); with Streptococcus pneumoniae (setting [3]), 0.003 µg/mL (≈ 0.0066 µM); with Streptococcus pyogenes (setting [4]) it was 0.006 µg/mL (≈ 0.0132 µM); in the assay on Klebsiella pneumoniae (setting [5]), 0.05 µg/mL (≈ 0.11 µM); with Enterococcus faecalis (setting [6]) it was 0.013 µg/mL (≈ 0.0286 µM); with Providencia rettgeri (setting [7]) it was 0.1 µg/mL (≈ 0.22 µM). Further, the MIC with Enterobacter cloacae (setting [8]) is 0.05 µg/mL (≈ 0.11 µM); with Staphylococcus aureus [1] (setting [9]), 0.006 µg/mL (≈ 0.0132 µM); in the assay on Staphylococcus aureus [2] (setting [9]) it was 0.003 µg/mL (≈ 0.0066 µM); with Escherichia coli (setting [10]) it was 0.025 µg/mL (≈ 0.055 µM).
Take `CCOC(=O)C1CC1C1CN(c2nc3c(cc2F)c(=O)c(C(=O)O)cn3C2CC2)CC1N` (trans isomer): the MIC worked out at 2.5 µg/mL (≈ 5.62 µM) in the assay with Pseudomonas aeruginosa; 1.6 µg/mL (≈ 3.6 µM) with Streptococcus pneumoniae (setting [3]); 1.6 µg/mL (≈ 3.6 µM) in the assay on Streptococcus pyogenes (setting [4]); 3.1 µg/mL (≈ 6.97 µM) in the assay on Klebsiella pneumoniae (setting [5]); 1.6 µg/mL (≈ 3.6 µM) in the assay on Enterococcus faecalis (setting [6]); 6.3 µg/mL (≈ 14.2 µM) in the assay on Providencia rettgeri (setting [7]). The MIC in the assay with Enterobacter cloacae (setting [8]) is 1.6 µg/mL (≈ 3.6 µM); in the assay with Staphylococcus aureus [1] (setting [9]), 1.6 µg/mL (≈ 3.6 µM); in the assay with Staphylococcus aureus [2] (setting [9]), 0.4 µg/mL (≈ 0.9 µM); with Escherichia coli (setting [10]), 1.6 µg/mL (≈ 3.6 µM).
As to `COc1ccccc1C1CN(c2nc3c(cc2F)c(=O)c(C(=O)O)cn3C2CC2)CC1N` (cis isomer), the MIC with Pseudomonas aeruginosa was > 3.1 µg/mL; with Streptococcus pneumoniae, 0.8 µg/mL (≈ 1.82 µM); against Streptococcus pyogenes it was 1.6 µg/mL (≈ 3.65 µM); against Klebsiella pneumoniae it was 1.6 µg/mL (≈ 3.65 µM); against Enterococcus faecalis, 0.8 µg/mL (≈ 1.82 µM); with Providencia rettgeri, 3.1 µg/mL (≈ 7.07 µM). In addition, the MIC with Enterobacter cloacae is 0.8 µg/mL (≈ 1.82 µM); in the assay with Staphylococcus aureus [1] it was 0.4 µg/mL (≈ 0.912 µM); against Staphylococcus aureus [2] it was 0.2 µg/mL (≈ 0.456 µM); in the assay on Escherichia coli it was 0.8 µg/mL (≈ 1.82 µM).
Regarding `COc1ccc(C2CN(c3nc4c(cc3F)c(=O)c(C(=O)O)cn4C3CC3)CC2N)cc1` (trans isomer), the MIC in the assay on Pseudomonas aeruginosa is 1.6 µg/mL (≈ 3.65 µM); in the assay on Streptococcus pneumoniae (setting [3]) it was 0.1 µg/mL (≈ 0.228 µM); in the assay on Streptococcus pyogenes (setting [4]), 0.1 µg/mL (≈ 0.228 µM); in the assay with Klebsiella pneumoniae (setting [5]) it was 0.2 µg/mL (≈ 0.456 µM); with Enterococcus faecalis (setting [6]), 0.2 µg/mL (≈ 0.456 µM); with Providencia rettgeri (setting [7]) it was 0.4 µg/mL (≈ 0.912 µM). The MIC in the assay with Enterobacter cloacae (setting [8]) was 0.1 µg/mL (≈ 0.228 µM); with Staphylococcus aureus [1] (setting [9]), 0.1 µg/mL (≈ 0.228 µM); in the assay on Staphylococcus aureus [2] (setting [9]), 0.05 µg/mL (≈ 0.114 µM); with Escherichia coli (setting [10]), 0.1 µg/mL (≈ 0.228 µM).

Source of the values: ChEMBL document CHEMBL1126564, “Synthesis and antimicrobial evaluation of a series of 7-[3-amino (or aminomethyl)-4-aryl (or cyclopropyl)-1-pyrrolidinyl]-4-quinolone- and -1,8-naphthyridone-3-carboxylic acids” (1993).
